Results: ChEMBL document CHEMBL1926565, “Synthesis, antiproliferative activities and telomerase inhibition evaluation of novel asymmetrical 1,2-disubstituted amidoanthraquinone derivatives” (Eur J Med Chem, 2012)
Calls of active or inactive are those of the source. The calls are words filed in the database; no cut-off is given here.

Experiments:
SK-MEL-28 = assay: Cytotoxicity against human SK-MEL-28 cells assessed as cellular growth at 10 uM; format: functional
Procedure, shortened: (§1)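 Single-dose screen run by the NCI across its 60-human-tumour-cell-line panel; growth recorded for each cell line.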

SK-MEL-5 = assay: Cytotoxicity against human SK-MEL-5 cells assessed as cellular growth at 10 uM; format: functional
UACC-62 = assay: Cytotoxicity against human UACC62 cells assessed as cellular growth at 10 uM; format: functional
IGROV-1 = assay: Cytotoxicity against human IGROV1 cells assessed as cellular growth at 10 uM; format: functional; procedure, shortened: as §1
OVCAR-3 = assay: Cytotoxicity against human OVCAR3 cells assessed as cellular growth at 10 uM; format: functional; procedure, shortened: as §1
OVCAR-4 = assay: Cytotoxicity against human OVCAR4 cells assessed as cellular growth at 10 uM; format: functional; procedure, shortened: as §1
OVCAR-5 = assay: Cytotoxicity against human OVCAR5 cells assessed as cellular growth at 10 uM; format: functional; procedure, shortened: as §1
OVCAR-8 = assay: Cytotoxicity against human OVCAR8 cells assessed as cellular growth at 10 uM; format: functional; procedure, shortened: as §1
NCI/ADR-RES = assay: Cytotoxicity against human NCI/ADR-RES cells assessed as cellular growth at 10 uM; format: functional; procedure, shortened: as §1
SK-OV-3 = assay: Cytotoxicity against human SKOV3 cells assessed as cellular growth at 10 uM; format: functional
786-0 = assay: Cytotoxicity against human 786-0 cells assessed as cellular growth at 10 uM; format: functional; procedure, shortened: as §1
A498 = assay: Cytotoxicity against human A498 cells assessed as cellular growth at 10 uM; format: functional; procedure, shortened: as §1
ACHN = assay: Cytotoxicity against human ACHN cells assessed as cellular growth at 10 uM; format: functional; procedure, shortened: as §1
SN12C = assay: Cytotoxicity against human SN12C cells assessed as cellular growth at 10 uM; format: functional
TK-10 = assay: Cytotoxicity against human TK10 cells assessed as cellular growth at 10 uM; format: functional
UO-31 = assay: Cytotoxicity against human UO31 cells assessed as cellular growth at 10 uM; format: functional
CAKI-1 = assay: Cytotoxicity against human Caki1 cells assessed as cellular growth at 10 uM; format: functional; procedure, shortened: as §1
PC-3 = assay: Cytotoxicity against human PC3 cells assessed as cellular growth at 10 uM; format: functional; procedure, shortened: as §1
DU-145 = assay: Cytotoxicity against human DU145 cells assessed as cellular growth at 10 uM; format: functional; procedure, shortened: as §1
MDA-MB-231 = assay: Cytotoxicity against human MDA-MB-231 cells assessed as cellular growth at 10 uM; format: functional; procedure, shortened: as §1
[1] = Cytotoxicity against human Hs 578T cells assessed as cellular growth at 10 uM; format: functional; procedure, shortened: as §1
BT-549 = assay: Cytotoxicity against human BT549 cells assessed as cellular growth at 10 uM; format: functional; procedure, shortened: as §1
T47D = assay: Cytotoxicity against human T47D cells assessed as cellular growth at 10 uM; format: functional
MDA-MB-468 = assay: Cytotoxicity against human MDA-MB-468 cells assessed as cellular growth at 10 uM; format: functional; procedure, shortened: as §1
CCRF-CEM = assay: Cytotoxicity against human CCRF-CEM cells assessed as cellular growth at 10 uM; format: functional; procedure, shortened: as §1
[2] = molecular target: Telomerase reverse transcriptase (Homo sapiens) (UniProt O14746); assay: Inhibition of telomerase activity in human H1299 cell free extract at 10 uM by modified TRAP assay
Chain of Telomerase reverse transcriptase (Homo sapiens) (O14746 whole entry): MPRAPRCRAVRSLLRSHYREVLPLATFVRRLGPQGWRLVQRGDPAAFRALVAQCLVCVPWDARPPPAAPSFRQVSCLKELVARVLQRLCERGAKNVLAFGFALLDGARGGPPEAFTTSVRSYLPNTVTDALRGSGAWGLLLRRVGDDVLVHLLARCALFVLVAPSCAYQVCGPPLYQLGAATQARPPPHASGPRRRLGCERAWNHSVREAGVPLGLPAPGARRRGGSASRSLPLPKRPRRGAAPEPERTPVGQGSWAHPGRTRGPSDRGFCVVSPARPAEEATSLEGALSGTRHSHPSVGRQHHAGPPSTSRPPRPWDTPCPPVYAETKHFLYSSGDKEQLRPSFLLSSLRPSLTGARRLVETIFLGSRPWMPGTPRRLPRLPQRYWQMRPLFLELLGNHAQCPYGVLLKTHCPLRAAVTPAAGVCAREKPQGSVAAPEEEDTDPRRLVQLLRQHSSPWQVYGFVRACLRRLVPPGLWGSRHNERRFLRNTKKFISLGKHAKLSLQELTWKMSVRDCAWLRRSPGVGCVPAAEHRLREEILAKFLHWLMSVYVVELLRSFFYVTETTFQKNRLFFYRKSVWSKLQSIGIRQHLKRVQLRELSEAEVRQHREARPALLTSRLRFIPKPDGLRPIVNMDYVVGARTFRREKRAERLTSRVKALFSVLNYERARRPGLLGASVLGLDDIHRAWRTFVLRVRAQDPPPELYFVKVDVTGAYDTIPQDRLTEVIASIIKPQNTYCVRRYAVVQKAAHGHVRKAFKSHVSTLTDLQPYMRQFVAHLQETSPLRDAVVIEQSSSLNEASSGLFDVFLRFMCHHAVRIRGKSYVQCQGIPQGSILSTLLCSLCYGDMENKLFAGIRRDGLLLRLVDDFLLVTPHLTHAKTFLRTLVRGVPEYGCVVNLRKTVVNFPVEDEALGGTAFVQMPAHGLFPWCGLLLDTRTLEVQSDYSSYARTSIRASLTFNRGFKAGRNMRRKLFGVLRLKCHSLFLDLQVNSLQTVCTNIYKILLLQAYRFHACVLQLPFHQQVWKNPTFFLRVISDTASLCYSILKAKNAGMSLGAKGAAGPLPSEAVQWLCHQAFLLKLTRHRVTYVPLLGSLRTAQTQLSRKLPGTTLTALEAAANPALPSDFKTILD
Procedure, shortened: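 TRAP assay using total cell lysate from H1299 lung cancer cells as the telomerase source, with protein measured against BSA standards. Compounds tested at 10 µM. Controls were lysate without inhibitor (positive) and RNase A-treated extract without inhibitor (negative).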

HL-60(TB) = assay: Cytotoxicity against human HL-60(TB) cells assessed as cellular growth at 10 uM; format: functional; procedure, shortened: as §1
MOLT-4 = assay: Cytotoxicity against human MOLT4 cells assessed as cellular growth at 10 uM; format: functional; procedure, shortened: as §1
EKVX = assay: Cytotoxicity against human EKVX cells assessed as cellular growth at 10 uM; format: functional; procedure, shortened: as §1
HOP-62 = assay: Cytotoxicity against human HOP62 cells assessed as cellular growth at 10 uM; format: functional; procedure, shortened: as §1
HOP-92 = assay: Cytotoxicity against human HOP92 cells assessed as cellular growth at 10 uM; format: functional; procedure, shortened: as §1
NCI-H226 = assay: Cytotoxicity against human NCI-H226 cells assessed as cellular growth at 10 uM; format: functional; procedure, shortened: as §1
NCI-H23 = assay: Cytotoxicity against human NCI-H23 cells assessed as cellular growth at 10 uM; format: functional; procedure, shortened: as §1
NCI-H322M = assay: Cytotoxicity against human NCI-H322M cells assessed as cellular growth at 10 uM; format: functional; procedure, shortened: as §1
NCI-H460 = assay: Cytotoxicity against human NCI-H460 cells assessed as cellular growth at 10 uM; format: functional; procedure, shortened: as §1
NCI-H522 = assay: Cytotoxicity against human NCI-H522 cells assessed as cellular growth at 10 uM; format: functional; procedure, shortened: as §1
A549 = assay: Cytotoxicity against human A549 cells assessed as cellular growth at 10 uM; format: functional; procedure, shortened: as §1
COLO 205 = assay: Cytotoxicity against human COLO205 cells assessed as cellular growth at 10 uM; format: functional; procedure, shortened: as §1
HCC 2998 = assay: Cytotoxicity against human HCC2998 cells assessed as cellular growth at 10 uM; format: functional; procedure, shortened: as §1
HCT-116 = assay: Cytotoxicity against human HCT116 cells assessed as cellular growth at 10 uM; format: functional; procedure, shortened: as §1
HCT-15 = assay: Cytotoxicity against human HCT15 cells assessed as cellular growth at 10 uM; format: functional; procedure, shortened: as §1
SF-268 = assay: Cytotoxicity against human SF268 cells assessed as cellular growth at 10 uM; format: functional; procedure, shortened: as §1
SF-295 = assay: Cytotoxicity against human SF295 cells assessed as cellular growth at 10 uM; format: functional; procedure, shortened: as §1
SF-539 = assay: Cytotoxicity against human SF539 cells assessed as cellular growth at 10 uM; format: functional; procedure, shortened: as §1
SNB-19 = assay: Cytotoxicity against human SNB19 cells assessed as cellular growth at 10 uM; format: functional
SNB-75 = assay: Cytotoxicity against human SNB75 cells assessed as cellular growth at 10 uM; format: functional
U-251 = assay: Cytotoxicity against human U251 cells assessed as cellular growth at 10 uM; format: functional
Malme-3M = assay: Cytotoxicity against human MALME-3M cells assessed as cellular growth at 10 uM; format: functional; procedure, shortened: as §1
M14 = assay: Cytotoxicity against human M14 cells assessed as cellular growth at 10 uM; format: functional; procedure, shortened: as §1
SK-MEL-2 = assay: Cytotoxicity against human SK-MEL-2 cells assessed as cellular growth at 10 uM; format: functional; procedure, shortened: as §1
[3] = Growth of human H1299 cells at 100 uM 48 hrs by MTT assay; conditions: NCI-H1299, 48 h
[4] = Growth of human H1299 cells at 1 uM after 48 hrs by MTT assay; conditions: NCI-H1299, 48 h
[5] = Growth of human H1299 cells at 10 uM after 48 hrs by MTT assay; conditions: NCI-H1299, 48 h
[6] = molecular target: Telomerase reverse transcriptase (Homo sapiens) (UniProt O14746); assay: Residual activity of human TERT in H1299 cells at 100 uM after 24 hrs by SEAP reporter gene assay

Question: What does the source list for `Cc1ccc(C(=O)Nc2c(NC(=O)CN3CCCC3)ccc3c2C(=O)c2ccccc2C3=O)cc1`?
Answer: Activity (SK-MEL-28): 92.18%; Activity (SK-MEL-5): 61.74%; Activity (UACC-62): 76.82%; Activity (IGROV-1): 106.07%; Activity (OVCAR-3): 77.82%; Activity (OVCAR-4): 47.06%; Activity (OVCAR-5): 102.31%; Activity (OVCAR-8): 65.02%; Activity (NCI/ADR-RES): 50.86%; Activity (SK-OV-3): 82.13%; Activity (786-0): 65.15%; Activity (A498): 68.12%; Activity (ACHN): 82.23%; Activity (SN12C): 74.82%; Activity (TK-10): 86.85%; Activity (UO-31): 69.24%; Activity (CAKI-1): 55.64%; Activity (PC-3): 75%; Activity (DU-145): 91.52%; Activity (MDA-MB-231): 73.34%; Activity [1]: 69.39%; Activity (BT-549): 81.58%; Activity (T47D): 44.33%; Activity (MDA-MB-468): 69.27%; Activity (CCRF-CEM): 39.61%; inhibition [2]: inactive; Activity (HL-60(TB)): 96.11%; Activity (MOLT-4): 48.2%; Activity (EKVX): 65.93%; Activity (HOP-62): 113.43%; Activity (HOP-92): 59.33%; Activity (NCI-H226): 90.22%; Activity (NCI-H23): 73.29%; Activity (NCI-H322M): 82.5%; Activity (NCI-H460): 61.05%; Activity (NCI-H522): 103.02%; Activity (A549): 84.88%; Activity (COLO 205): 65.6%; Activity (HCC 2998): 84.6%; Activity (HCT-116): 58.46%; Activity (HCT-15): 73.22%; Activity (SF-268): 86.17%; Activity (SF-295): 68.97%; Activity (SF-539): 81.29%; Activity (SNB-19): 108.22%; Activity (SNB-75): 66.03%; Activity (U-251): 82.17%; Activity (Malme-3M): 82.24%; Activity (M14): 88.01%; Activity (SK-MEL-2): 102.17%; growth, % of control at 100 µM [3]: 5%; growth, % of control at 1 µM [4]: 88%; growth, % of control at 10 µM [5]: 69%; residual activity [6]: 3%
